Measurements: ChEMBL document CHEMBL1641559, “Facile synthesis and biological evaluation of 3,3-diphenylpropanoyl piperazines as T-type calcium channel blockers” (Bioorg Med Chem Lett, 2011)

What follows are compounds tested against T1, Voltage-dependent T-type calcium channel subunit alpha-1G (Homo sapiens, UniProt O43497) (assay: Inhibition of T-type alpha1G calcium channel expressed in HEK293 cells assessed as Kcl-induced depolarization at 10 uM).
Assay type: cell-based
Procedure, shortened: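 HEK293 cells stably expressing alpha1G plus Kir2.1, grown in DMEM/10% FBS with penicillin, streptomycin, geneticin and puromycin at 37 °C, 5% CO2; seeded 4 × 10^4 cells/well, used next day. Loaded 60 min at room temperature with 5 µM fluo3/AM and 0.001% Pluronic F-127 in Hepes buffer (pH 7.4). Channels activated by 70 mM KCl with 10 mM CaCl2; rise in intracellular Ca2+ read by FDSS6000 fluorescence.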

T1 sequence (O43497 whole entry): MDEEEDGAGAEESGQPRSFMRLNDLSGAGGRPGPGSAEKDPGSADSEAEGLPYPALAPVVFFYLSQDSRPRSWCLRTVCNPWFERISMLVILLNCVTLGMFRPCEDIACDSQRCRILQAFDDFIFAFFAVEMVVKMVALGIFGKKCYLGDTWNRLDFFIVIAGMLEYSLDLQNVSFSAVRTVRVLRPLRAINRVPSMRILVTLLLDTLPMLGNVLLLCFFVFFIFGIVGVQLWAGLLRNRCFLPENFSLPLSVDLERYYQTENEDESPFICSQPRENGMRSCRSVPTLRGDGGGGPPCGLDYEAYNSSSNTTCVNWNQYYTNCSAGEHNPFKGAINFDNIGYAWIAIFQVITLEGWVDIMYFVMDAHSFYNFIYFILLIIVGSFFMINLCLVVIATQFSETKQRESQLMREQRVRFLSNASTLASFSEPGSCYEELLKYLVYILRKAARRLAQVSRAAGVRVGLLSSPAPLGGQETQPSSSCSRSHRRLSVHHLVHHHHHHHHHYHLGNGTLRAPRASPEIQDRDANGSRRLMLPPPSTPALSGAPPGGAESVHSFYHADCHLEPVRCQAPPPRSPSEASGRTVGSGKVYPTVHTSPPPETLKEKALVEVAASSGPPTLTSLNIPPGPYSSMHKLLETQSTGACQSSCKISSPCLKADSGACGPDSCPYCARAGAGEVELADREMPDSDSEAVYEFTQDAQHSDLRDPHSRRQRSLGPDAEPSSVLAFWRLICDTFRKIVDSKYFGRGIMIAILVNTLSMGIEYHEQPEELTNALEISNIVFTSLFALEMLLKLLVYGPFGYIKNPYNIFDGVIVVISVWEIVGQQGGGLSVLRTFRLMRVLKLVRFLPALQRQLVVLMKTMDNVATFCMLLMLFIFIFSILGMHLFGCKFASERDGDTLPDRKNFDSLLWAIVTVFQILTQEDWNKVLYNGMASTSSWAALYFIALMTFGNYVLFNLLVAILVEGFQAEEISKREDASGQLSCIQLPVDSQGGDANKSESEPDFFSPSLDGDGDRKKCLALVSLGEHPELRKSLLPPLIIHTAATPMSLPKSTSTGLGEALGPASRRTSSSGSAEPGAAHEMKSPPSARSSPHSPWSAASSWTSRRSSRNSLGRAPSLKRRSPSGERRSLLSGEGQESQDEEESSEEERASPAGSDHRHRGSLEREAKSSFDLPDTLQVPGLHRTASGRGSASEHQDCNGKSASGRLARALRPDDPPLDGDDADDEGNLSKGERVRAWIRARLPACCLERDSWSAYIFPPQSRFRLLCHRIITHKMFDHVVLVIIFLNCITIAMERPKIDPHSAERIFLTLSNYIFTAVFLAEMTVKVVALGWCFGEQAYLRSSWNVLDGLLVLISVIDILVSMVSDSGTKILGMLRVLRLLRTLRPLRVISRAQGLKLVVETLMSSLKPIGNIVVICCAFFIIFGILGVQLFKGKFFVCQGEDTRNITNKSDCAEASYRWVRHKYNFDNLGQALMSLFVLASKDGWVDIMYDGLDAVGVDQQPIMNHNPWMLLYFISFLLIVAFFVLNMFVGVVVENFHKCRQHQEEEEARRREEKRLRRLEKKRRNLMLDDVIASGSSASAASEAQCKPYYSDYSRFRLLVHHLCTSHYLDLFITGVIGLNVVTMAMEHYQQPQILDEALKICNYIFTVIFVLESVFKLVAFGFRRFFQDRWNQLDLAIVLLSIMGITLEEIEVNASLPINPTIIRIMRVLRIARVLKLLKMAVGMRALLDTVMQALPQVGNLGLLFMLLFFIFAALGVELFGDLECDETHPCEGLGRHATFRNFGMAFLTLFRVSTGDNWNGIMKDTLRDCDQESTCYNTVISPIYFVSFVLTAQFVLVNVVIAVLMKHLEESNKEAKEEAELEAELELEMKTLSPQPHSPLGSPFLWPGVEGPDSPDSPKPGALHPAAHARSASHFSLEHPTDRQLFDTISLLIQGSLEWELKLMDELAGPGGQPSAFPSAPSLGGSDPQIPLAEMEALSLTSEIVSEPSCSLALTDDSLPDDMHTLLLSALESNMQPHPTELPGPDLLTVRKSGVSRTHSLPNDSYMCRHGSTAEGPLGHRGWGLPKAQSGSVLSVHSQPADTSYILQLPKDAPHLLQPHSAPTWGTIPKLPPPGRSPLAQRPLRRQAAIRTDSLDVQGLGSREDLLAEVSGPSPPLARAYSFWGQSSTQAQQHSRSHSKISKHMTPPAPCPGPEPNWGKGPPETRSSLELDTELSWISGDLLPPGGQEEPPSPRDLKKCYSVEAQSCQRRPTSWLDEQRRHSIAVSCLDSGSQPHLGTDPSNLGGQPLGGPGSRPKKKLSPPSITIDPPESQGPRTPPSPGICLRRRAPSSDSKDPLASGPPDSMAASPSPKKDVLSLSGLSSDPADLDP

First: COc1ccc(C(CC(=O)N2CCN(Cc3nc4ccc(C)cc4o3)CC2)c2cccc(F)c2)cc1 (centres undefined)
Second: Cc1ccc2nc(CN3CCN(C(=O)CC(c4ccc(Cl)cc4)c4cccc(F)c4)CC3)oc2c1 (centres undefined)
The inhibition of the first is higher: 52% for the first, 32.2% for the second.

Compared with COC(=O)c1coc(CN2CCN(C(=O)CC(c3ccc(F)cc3)c3cccc(F)c3)CC2)n1 (centres undefined), COC(=O)c1coc(CN2CCN(C(=O)CC(c3ccc(Br)cc3)c3cccc(F)c3)CC2)n1 (centres undefined) is lower in inhibition: 44.5% for the first, 36.6% for the second.

Going from Cc1ccc2nc(CN3CCN(C(=O)CC(c4ccc(F)cc4)c4ccc(Cl)cc4)CC3)oc2c1 (centres undefined) to Cc1ccc2nc(CN3CCN(C(=O)CC(c4ccc(F)cc4)c4ccc(F)cc4)CC3)oc2c1, the inhibition rises from 15.5% to 30.9%.

Going from COC(=O)c1coc(CN2CCN(C(=O)CC(c3ccc(C(F)(F)F)cc3)c3cccc(F)c3)CC2)n1 (centres undefined) to COC(=O)c1coc(CN2CCN(C(=O)CC(c3ccc(F)cc3)c3ccc(C(F)(F)F)cc3)CC2)n1 (centres undefined), the inhibition falls from 57.6% to 51.8%.

First: COc1ccc(C(CC(=O)N2CCN(Cc3nc4ccc(C)cc4o3)CC2)c2ccccc2)cc1 (centres undefined)
Second: Cc1ccc2nc(CN3CCN(C(=O)CC(c4ccccc4)c4ccc(Br)cc4)CC3)oc2c1 (centres undefined)
The inhibition of the first is higher: 63.5% for the first, 13.6% for the second.

Going from COC(=O)c1coc(CN2CCN(C(=O)CC(c3ccc(F)cc3)c3ccc(F)cc3)CC2)n1 to COC(=O)c1coc(CN2CCN(C(=O)CC(c3ccc(F)cc3)c3ccc(Cl)cc3)CC2)n1 (centres undefined), the inhibition rises from 33.5% to 45.1%.

Compared with O=C(O)c1coc(CN2CCN(C(=O)CC(c3ccc(F)cc3)c3ccc(F)cc3)CC2)n1, O=C(O)c1coc(CN2CCN(C(=O)CC(c3ccc(F)cc3)c3ccc(Br)cc3)CC2)n1 (centres undefined) is higher in inhibition: 3.84% for the first, 5.42% for the second.

Compared with COC(=O)c1coc(CN2CCN(C(=O)CC(c3ccccc3)c3ccc(Cl)cc3)CC2)n1 (centres undefined), COC(=O)c1coc(CN2CCN(C(=O)CC(c3ccccc3)c3ccc(Br)cc3)CC2)n1 (centres undefined) is higher in inhibition: 35% for the first, 42.8% for the second.

First: COc1ccc(C(CC(=O)N2CCN(Cc3nc(CO)co3)CC2)c2cccc(F)c2)cc1 (centres undefined)
Second: O=C(CC(c1ccc(Br)cc1)c1cccc(F)c1)N1CCN(Cc2nc(CO)co2)CC1 (centres undefined)
The inhibition of the first is lower: 4.9% for the first, 21.3% for the second.

First: COc1ccc(C(CC(=O)N2CCN(Cc3nc4ccc(C)cc4o3)CC2)c2ccc(F)cc2)cc1 (centres undefined)
Second: Cc1ccc2nc(CN3CCN(C(=O)CC(c4ccc(F)cc4)c4ccc(Br)cc4)CC3)oc2c1 (centres undefined)
The inhibition of the first is higher: 23.3% for the first, 11.2% for the second.

Going from O=C(CC(c1ccc(Cl)cc1)c1cccc(F)c1)N1CCN(Cc2nc(C(=O)N3CCOCC3)co2)CC1 (centres undefined) to O=C(CC(c1ccc(Br)cc1)c1cccc(F)c1)N1CCN(Cc2nc(C(=O)N3CCOCC3)co2)CC1 (centres undefined), the inhibition falls from 48.6% to 44.6%.

First: COC(=O)c1coc(CN2CCN(C(=O)CC(c3ccc(F)cc3)c3ccc(Br)cc3)CC2)n1 (centres undefined)
Second: COC(=O)c1coc(CN2CCN(C(=O)CC(c3ccc(F)cc3)c3ccc(OC)cc3)CC2)n1 (centres undefined)
The inhibition of the first is higher: 42.1% for the first, 24.5% for the second.

First: O=C(O)c1coc(CN2CCN(C(=O)CC(c3ccc(F)cc3)c3ccc(Cl)cc3)CC2)n1 (centres undefined)
Second: COc1ccc(C(CC(=O)N2CCN(Cc3nc(C(=O)O)co3)CC2)c2ccc(F)cc2)cc1 (centres undefined)
The inhibition of the first is lower: 3.62% for the first, 7.68% for the second.

First: O=C(CC(c1ccc(C(F)(F)F)cc1)c1cccc(F)c1)N1CCN(Cc2nc(CO)co2)CC1 (centres undefined)
Second: O=C(CC(c1ccc(F)cc1)c1cccc(F)c1)N1CCN(Cc2nc(CO)co2)CC1 (centres undefined)
The inhibition of the first is higher: 19.2% for the first, 13.7% for the second.

Going from COc1ccc(C(CC(=O)N2CCN(Cc3nc(C(=O)N4CCOCC4)co3)CC2)c2cccc(F)c2)cc1 (centres undefined) to O=C(CC(c1ccc(F)cc1)c1cccc(F)c1)N1CCN(Cc2nc(C(=O)N3CCOCC3)co2)CC1 (centres undefined), the inhibition rises from 19.7% to 36.9%.

Compared with COC(=O)c1coc(CN2CCN(C(=O)CC(c3ccc(OC)cc3)c3cccc(F)c3)CC2)n1 (centres undefined), COC(=O)c1coc(CN2CCN(C(=O)CC(c3ccc(Cl)cc3)c3cccc(F)c3)CC2)n1 (centres undefined) is lower in inhibition: 25.5% for the first, 24.5% for the second.

Going from O=C(O)c1coc(CN2CCN(C(=O)CC(c3ccc(F)cc3)c3ccc(C(F)(F)F)cc3)CC2)n1 (centres undefined) to COC(=O)c1coc(CN2CCN(C(=O)CC(c3ccccc3)c3ccc(C(F)(F)F)cc3)CC2)n1 (centres undefined), the inhibition rises from 3.62% to 60.4%.

Going from Cc1ccc2nc(CN3CCN(C(=O)CC(c4ccc(Br)cc4)c4cccc(F)c4)CC3)oc2c1 (centres undefined) to Cc1ccc2nc(CN3CCN(C(=O)CC(c4ccc(F)cc4)c4cccc(F)c4)CC3)oc2c1 (centres undefined), the inhibition rises from 18% to 44.9%.

Compared with Cc1ccc2nc(CN3CCN(C(=O)CC(c4ccccc4)c4ccc(C(F)(F)F)cc4)CC3)oc2c1 (centres undefined), Cc1ccc2nc(CN3CCN(C(=O)CC(c4ccccc4)c4ccc(F)cc4)CC3)oc2c1 (centres undefined) is higher in inhibition: 22.4% for the first, 42.7% for the second.

Going from Cc1ccc2nc(CN3CCN(C(=O)CC(c4ccc(C(F)(F)F)cc4)c4cccc(F)c4)CC3)oc2c1 (centres undefined) to Cc1ccc2nc(CN3CCN(C(=O)CC(c4ccc(F)cc4)c4ccc(C(F)(F)F)cc4)CC3)oc2c1 (centres undefined), the inhibition falls from 26.4% to 9.84%.

First: Cc1ccc2nc(CN3CCN(C(=O)CC(c4ccccc4)c4ccc(Cl)cc4)CC3)oc2c1 (centres undefined)
Second: O=C(CC(c1ccc(Cl)cc1)c1cccc(F)c1)N1CCN(Cc2nc(CO)co2)CC1 (centres undefined)
The inhibition of the first is higher: 25.9% for the first, 19.2% for the second.

Going from O=C(CC(c1ccc(C(F)(F)F)cc1)c1cccc(F)c1)N1CCN(Cc2nc(C(=O)N3CCOCC3)co2)CC1 (centres undefined) to COC(=O)c1coc(CN2CCN(C(=O)CC(c3ccccc3)c3ccc(F)cc3)CC2)n1 (centres undefined), the inhibition falls from 53.4% to 27.7%.

For COC(=O)c1coc(CN2CCN(C(=O)CC(c3ccccc3)c3ccc(OC)cc3)CC2)n1 (centres undefined), the inhibition was 22.8%.

These compounds were tested against T1, Voltage-dependent T-type calcium channel subunit alpha-1G (assay: Inhibition of T-type alpha1G calcium channel).
Procedure, shortened: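 HEK293 cells stably expressing α1G and Kir2.1 were seeded at 4 × 10⁴ cells/well and used the next day. They were loaded with 5 µM fluo3/AM and 0.001% Pluronic F-127 for 60 min at room temperature in Hepes buffer (pH 7.4). Channels were activated by 70 mM KCl depolarization in buffer containing 10 mM CaCl₂, and the rise in intracellular Ca²⁺ was read by fluorescence (FDSS6000).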

With O=c1[nH]c2ccccc2n1C1CCN(CCCC(c2ccc(F)cc2)c2ccc(F)cc2)CC1 [PIMOZIDE] the Kd was 0.04 µM.

The compounds below were run against Voltage-gated inwardly rectifying potassium channel KCNH2 (Homo sapiens, UniProt Q12809) (assay: Inhibition of human hERG).
Chain of Voltage-gated inwardly rectifying potassium channel KCNH2 (Q12809 whole entry): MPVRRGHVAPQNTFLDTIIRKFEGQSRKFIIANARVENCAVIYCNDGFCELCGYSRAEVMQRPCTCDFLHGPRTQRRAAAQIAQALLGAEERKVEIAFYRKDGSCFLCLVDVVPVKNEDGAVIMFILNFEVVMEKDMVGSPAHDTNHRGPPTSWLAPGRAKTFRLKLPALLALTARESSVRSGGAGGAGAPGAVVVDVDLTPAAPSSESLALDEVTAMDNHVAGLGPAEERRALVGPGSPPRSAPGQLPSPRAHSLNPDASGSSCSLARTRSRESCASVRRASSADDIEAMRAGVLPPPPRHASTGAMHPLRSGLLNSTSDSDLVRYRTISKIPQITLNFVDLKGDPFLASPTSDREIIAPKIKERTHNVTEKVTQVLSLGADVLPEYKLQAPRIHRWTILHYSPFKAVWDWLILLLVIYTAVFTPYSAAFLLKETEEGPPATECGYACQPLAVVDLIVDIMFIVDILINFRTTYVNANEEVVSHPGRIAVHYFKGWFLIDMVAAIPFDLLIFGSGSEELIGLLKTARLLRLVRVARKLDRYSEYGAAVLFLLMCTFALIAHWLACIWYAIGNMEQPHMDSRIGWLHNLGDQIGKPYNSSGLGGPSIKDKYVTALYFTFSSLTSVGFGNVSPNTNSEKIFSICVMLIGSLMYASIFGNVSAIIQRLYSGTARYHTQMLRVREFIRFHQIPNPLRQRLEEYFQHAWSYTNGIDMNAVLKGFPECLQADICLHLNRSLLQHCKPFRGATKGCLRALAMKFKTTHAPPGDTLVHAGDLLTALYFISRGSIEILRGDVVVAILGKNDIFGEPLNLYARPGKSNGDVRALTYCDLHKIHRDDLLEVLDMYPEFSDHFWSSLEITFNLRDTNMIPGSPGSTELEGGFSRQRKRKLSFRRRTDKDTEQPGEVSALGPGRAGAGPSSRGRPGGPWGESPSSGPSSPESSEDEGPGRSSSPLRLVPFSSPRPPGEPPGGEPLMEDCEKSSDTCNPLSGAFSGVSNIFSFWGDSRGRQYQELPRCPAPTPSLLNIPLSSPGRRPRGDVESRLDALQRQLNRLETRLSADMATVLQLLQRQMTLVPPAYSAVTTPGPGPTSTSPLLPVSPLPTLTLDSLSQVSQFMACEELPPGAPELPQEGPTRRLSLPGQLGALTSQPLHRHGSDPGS

Work on COC(=O)c1coc(CN2CCN(C(=O)CC(c3ccc(F)cc3)c3ccc(Br)cc3)CC2)n1 (centres undefined) yielded an IC50 of 2.23 µM.

The compounds below were run against T1, Voltage-dependent T-type calcium channel subunit alpha-1G (assay: Inhibition of T-type alpha1G calcium channel expressed in HEK293 cells by whole-cell patch-clamp method).

First: COc1ccc(C(CC(=O)N2CCN(Cc3nc4ccc(C)cc4o3)CC2)c2ccccc2)cc1 (centres undefined)
Second: Cc1ccc2nc(CN3CCN(C(=O)CC(c4ccccc4)c4ccc(F)cc4)CC3)oc2c1 (centres undefined)
The IC50 of the first is 1.9-fold higher: 2.48 µM for the first, 1.29 µM for the second.

Compared with COC(=O)c1coc(CN2CCN(C(=O)CC(c3ccc(F)cc3)c3ccc(C(F)(F)F)cc3)CC2)n1 (centres undefined), COC(=O)c1coc(CN2CCN(C(=O)CC(c3ccc(F)cc3)c3ccc(Cl)cc3)CC2)n1 (centres undefined) is 5.1-fold higher in IC50: 1.73 µM for the first, 8.8 µM for the second. The first is the more potent here.

Going from COC(=O)c1coc(CN2CCN(C(=O)CC(c3ccc(F)cc3)c3ccc(Br)cc3)CC2)n1 (centres undefined) to COC(=O)c1coc(CN2CCN(C(=O)CC(c3ccccc3)c3ccc(Br)cc3)CC2)n1 (centres undefined), the IC50 rises from 0.83 µM to 21.1 µM (25-fold).

Compound COC(=O)c1coc(CN2CCN(C(=O)CC(c3ccccc3)c3ccc(C(F)(F)F)cc3)CC2)n1 (centres undefined) has an IC50 of 17 µM.
